The list is not random: actives were taken first. Their share in the collection is about 2.2%.
Ba/F3 V617F tox: reduced viability of JAK2V617F-dependent Ba/F3 cells, primary screen, JAK2V617F inhibitor project, cell-based, Ba/F3 EpoR-JAK2V617F, luminescence. ATP luminescence. 1.1% of 220,000 active. inhibition, % at 5.6 µM;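 active = inhibition above the campaign mean plus 3 SD over all tested compounds, cut at about 24% in these data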;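 also: cytokine-independent growth of Ba/F3 cells driven by EpoR plus mutant JAK2; 0% = DMSO-treated cells and 100% = JAK inhibitor I control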
MT stabilizer: microtubule stabilizers in HeLa cells, primary screen, imaging, high-content imaging; HeLa tubulin immunostaining HCS, 24 h; share of cells brighter than vehicle mean+2SD; 0.83% of 200,000 active; % tubulin-high responders, % at 10 µM;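 active = plate Z-score above 3 for both tubulin-high and condensed-nucleus cell shares, with cell loss under 80%, at 10 µM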;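 also: anti alpha tubulin signal scored within the nucleus-defined area of each cell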
IEC-6 cytotox: cytotoxicity in IEC-6 intestinal epithelial cells, primary screen, cytotoxicity control for KLF5 inhibitor project, cell-based, luminescence; 0.78% of 290,000 active; IEC-6 cytotoxicity, luminescence viability; inhibition, % at 5 µM; AID 1825, 2009; in the data active = inhibition above about 22%;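 also: 0% = plate median of test compound wells and 100% = cytotoxic reference compound wells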
APP transl inh: inhibitors of APP translation via 5'UTR reporter, primary screen, APP 5'UTR luciferase, SH-SY5Y cells; inhibition, % at 2 µM; AID 1285, 2008; SH-SY5Y APP 5'UTR-luciferase reporter, luminescence; 0.82% of 190,000 active;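 active = inhibition above a set limit, derived from the sample mean plus 3 SD, cut at about 45% in these data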
b-catenin transl: modulators of beta-catenin nuclear translocation, primary screen, imaging, HeLa cells, immunofluorescence, high-content; nuclear translocation activity, % at 5 µM; 0.3% of 190,000 active; AID 1665, 2009;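 active = nuclear translocation activity above 50% at 5 µM, with a well cell count of 50 or more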;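 also: per-cell ratio of nuclear to cytoplasmic median beta-catenin stain intensity; plate controls were DMSO negative control for no effect and GSK-3 inhibitor IX positive control for full effect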
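System: Human HeLa cells, endogenous beta-catenin | Compound dosing: 5 µM primary, 0.02–20 µM confirmation | Timing: 24 h compound exposure at 37°C, 5% CO2 | Measured by: Fluorescence imaging of beta-catenin antibody stain plus DAPI | Read-out basis: % activation of per-cell nuclear versus cytoplasmic median beta-catenin signal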
BaF3 tox: parental Ba/F3 cell viability inhibition, counter-screen for JAK2V617F inhibitor project, murine pro-B, CellTiter-Glo luminescence; CellTiter-Glo ATP luminescence; inhibition, % at 5.6 µM; 1.1% of 220,000 active;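 active = inhibition above a per-campaign cutoff, the mean inhibition of all tested compounds plus 3 SD, cut at about 27% in these data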;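 also: 0% = DMSO wells and 100% = JAK Inhibitor I control wells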
Active calls of the source: *.

How did O=C(CCl)Nc1cccc(-c2cnc3ccccc3n2)c1 do in these assays?
Ba/F3 V617F tox: 73*; MT stabilizer: 10; IEC-6 cytotox: 8; b-catenin transl: 2; BaF3 tox: 39*

What do the screens show for `CC(C)OCCCNC(=O)COc1ccc2oc3c(c2c1)CCCC3`?
IEC-6 cytotox: 0

How did O=C(c1ccncc1)N1N=C(c2ccc(Cl)cc2)CC1c1ccccc1O (stereo not given) do in these assays?
IEC-6 cytotox: -2

Results for CN(C)NC(=O)C12CCC(C)(C(=O)O1)C2(C)C (stereo not given) ?
Ba/F3 V617F tox: 5; MT stabilizer: 5; IEC-6 cytotox: 7; APP transl inh: -35; b-catenin transl: -1; BaF3 tox: 3

How did CCOC(=O)c1ccc(NC(=O)Cn2nnc3ccccc32)cc1 do in these assays?
Ba/F3 V617F tox: -3; MT stabilizer: 3; IEC-6 cytotox: -2; APP transl inh: -71; b-catenin transl: -9; BaF3 tox: 59*

Results for CCCC(=O)Nc1ccc(C(=O)N/N=C/c2ccc([N+](=O)[O-])o2)cc1 ?
Ba/F3 V617F tox: 2; MT stabilizer: 7; IEC-6 cytotox: 1; APP transl inh: 96*; b-catenin transl: 4; BaF3 tox: 4

How did CCOc1ccc(C(C(=O)NCC2CCCO2)N(Cc2cccnc2)C(=O)c2snc(C(N)=O)c2N)cc1 (stereo not given) do in these assays?
IEC-6 cytotox: -5

How did Nc1cccc(CCc2nc3cc4ccccc4cc3[nH]2)c1 do in these assays?
Ba/F3 V617F tox: 88*; MT stabilizer: 18; IEC-6 cytotox: 49*; APP transl inh: 17; b-catenin transl: 81*; BaF3 tox: 51*

What do the screens show for `CN(C)CCCN(C(=O)COc1ccccc1)c1nc2ccc(F)cc2s1`?
Ba/F3 V617F tox: 2; MT stabilizer: 4; IEC-6 cytotox: 1; APP transl inh: 8; b-catenin transl: 0; BaF3 tox: 8

What do the screens show for `CCOc1ccccc1NC(=O)c1cc(C(=O)c2cc(Br)ccc2O)coc1=N`?
Ba/F3 V617F tox: 3; MT stabilizer: 12*; IEC-6 cytotox: 4; APP transl inh: 2; BaF3 tox: 7

How did O=C(N/N=C/c1ccc(Cl)cc1)c1ccc2c(c1)OCO2 do in these assays?
IEC-6 cytotox: 19

What do the screens show for `CC(C)c1csc(CN2CCCC(CNC(=O)c3cccc4ccccc34)C2)n1` (stereo not given)?
IEC-6 cytotox: -9

What do the screens show for `O=C(NCC1CCCO1)C1CC(=O)N(c2cccc(Cl)c2)C1` (stereo not given)?
IEC-6 cytotox: 6

Results for CCC(=O)OCCNc1cc(Sc2nccn2C)c2nonc2c1[N+](=O)[O-] ?
Ba/F3 V617F tox: -2; MT stabilizer: 1; IEC-6 cytotox: -5; APP transl inh: 60*; b-catenin transl: -3; BaF3 tox: 1

What do the screens show for `C(#Cc1ccccc1)C[N+]1(CC#Cc2ccccc2)CCCC1`?
Ba/F3 V617F tox: 87*; MT stabilizer: 2; IEC-6 cytotox: 2; APP transl inh: -8; BaF3 tox: 71*

How did Cc1ccc(S(=O)(=O)/N=C2/C=C(Sc3ncn[nH]3)C(=O)c3ccccc32)c(C)c1 do in these assays?
Ba/F3 V617F tox: 54*; MT stabilizer: 2; IEC-6 cytotox: 7; APP transl inh: 66*; b-catenin transl: -1; BaF3 tox: 14

What do the screens show for `Cc1cc(C)c(C)c(S(=O)(=O)NCCCN2CCOCC2)c1C`?
Ba/F3 V617F tox: 4; MT stabilizer: 1; IEC-6 cytotox: 4; APP transl inh: 11; b-catenin transl: -1; BaF3 tox: 90*

How did Cc1nc2ncccn2c1-c1csc(Nc2ccccc2)n1 do in these assays?
Ba/F3 V617F tox: -1; MT stabilizer: 19*; IEC-6 cytotox: 4; APP transl inh: 6; b-catenin transl: 5; BaF3 tox: 2

Results for O=C1[C@@H]2Cc3c([nH]c4ccccc34)CN2C(=O)CN1CCCCCO ?
IEC-6 cytotox: 7

How did COC(=O)c1sccc1NC(=O)c1c(C)c(-c2cccc(Cl)c2)nc2ccccc12 do in these assays?
Ba/F3 V617F tox: -3; MT stabilizer: 5; IEC-6 cytotox: -8; APP transl inh: 50*; b-catenin transl: 0; BaF3 tox: 3

What do the screens show for `O=C(CCc1ccccc1)Nc1ncc2c(n1)CCCC2=O`?
Ba/F3 V617F tox: 6; MT stabilizer: 4; IEC-6 cytotox: 3; APP transl inh: 10; b-catenin transl: -4; BaF3 tox: 9

How did COc1cc(Cl)ccc1S(=O)(=O)n1nc(C)cc1C do in these assays?
Ba/F3 V617F tox: -2; MT stabilizer: 4; IEC-6 cytotox: 2; APP transl inh: 8; b-catenin transl: -1; BaF3 tox: 93*

How did CCOc1ccc(CN(C(=O)c2oc3cc(C)ccc3c2C)C2CCS(=O)(=O)C2)cc1 (stereo not given) do in these assays?
Ba/F3 V617F tox: -3; MT stabilizer: 41*; IEC-6 cytotox: -5; APP transl inh: 1; BaF3 tox: 3

How did O=C(NCc1ccccc1)c1ccc(NC(=O)C2CCCO2)cc1 (stereo not given) do in these assays?
IEC-6 cytotox: -3

Results for COc1ccc(C(=O)C[n+]2ccc(N(C)C)cc2)cc1 ?
Ba/F3 V617F tox: 67*; IEC-6 cytotox: -8; b-catenin transl: 0; BaF3 tox: 59*

What do the screens show for `CCN(CC)c1ccc(NC(=O)c2ccccc2Br)cc1S(=O)(=O)Nc1ccccc1OC`?
Ba/F3 V617F tox: 2; MT stabilizer: 2; IEC-6 cytotox: -2; APP transl inh: -12; BaF3 tox: 4

How did CCOC(=O)c1c(-c2ccccc2)oc2cc(CN(C)C)c(O)c(CN(C)C)c12 do in these assays?
Ba/F3 V617F tox: -1; MT stabilizer: 1; IEC-6 cytotox: 4; APP transl inh: 53*; BaF3 tox: 2

How did Clc1ccc(Nc2ncnc3ccc(Br)cc23)cc1 do in these assays?
Ba/F3 V617F tox: 5; MT stabilizer: 1; IEC-6 cytotox: 26*; APP transl inh: 10; b-catenin transl: 17; BaF3 tox: 11

How did O=C(NC(=S)Nc1cc(-c2nc3ccccc3[nH]2)ccc1Cl)c1ccc2c(c1)OCO2 do in these assays?
Ba/F3 V617F tox: -2; MT stabilizer: 14*; IEC-6 cytotox: 1; APP transl inh: 7; b-catenin transl: 5; BaF3 tox: 0

Assay outcomes: PubChem BioAssay, several laboratories
